The values that follow come from ChEMBL document CHEMBL1138867, “Design, synthesis, potency, and cytoselectivity of anticancer agents derived by parallel synthesis from alpha-aminosuberic acid” (J Med Chem, 2006).

The source made the active and inactive calls. The calls are words filed in the database; no cut-off is given here.

In assay [1] the test system is NFF. As to the kind of experiment: Selectivity index, IC50 for MM470 over IC50 for NFF cells. The assay is classed as functional, Homo sapiens. The gist of the method: (§1)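 Selectivity index: IC50 for normal neonatal foreskin fibroblasts (NFF) relative to IC50 for each cancer line, both from the same survival assay. Cells grown in RPMI 1640 with 10% heat-inactivated FCS at 37 °C and 5% CO2, plated at 5 × 10^3 cells/well and left to adhere overnight. Compound exposure 24 h, then removed and cells regrown 72 h in fresh medium. Fixed with methylated spirits, stained with sulforhodamine B, read at 564 nm.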

The subject of assay [2] is NFF. The assay is described as follows: Selectivity index, IC50 for AF6 over IC50 for NFF cells. In kind it is functional, Homo sapiens.
For assay [3], the system named is NFF. As to the kind of experiment: Selectivity index, IC50 for D17 over IC50 for NFF cells. The assay is classed as functional, Homo sapiens.
Assay [4] in a line: Antiproliferative activity against human D14 cells. In kind it is functional, cell-based. The gist of the method:
(§2)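 Cells cultured in RPMI 1640 with 10% heat-inactivated FCS, 3 mM HEPES, 5% CO2, 37 °C; NFF are primary neonatal foreskin fibroblasts. Cells were seeded at 5 × 10^3/well and left to adhere overnight. They were exposed to compound for 24 h, then the medium was replaced and cells grown a further 72 h. Survival was read by SRB staining at 564 nm, giving IC50.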

Assay [5] has as its system SK-MEL-28. As to the kind of experiment: Antiproliferative activity against human SK-Mel-28 cells. The assay is classed as functional, cell-based. The gist of the method:
as §2

The test system of assay [6] is NFF. The assay is described as follows: Selectivity index, IC50 for MM229 over IC50 for NFF cells. In kind it is functional, Homo sapiens. The gist of the method:
as §1

The subject of assay [7] is A2058. The assay is described as follows: Antiproliferative activity against human A2058 cells. In kind it is functional, cell-based. In short, it runs like this:
as §2

For assay [8], the system named is HeLa. The assay is described as follows: Antiproliferative activity against human HeLa cells. In kind it is functional, cell-based. The gist of the method: as §2
Assay [9] can be described thus: Antiproliferative activity against human AO7 RM cells. In kind it is functional, cell-based. In short, it runs like this: as §2
Assay [10] relates to NFF. As to the kind of experiment: Selectivity index, IC50 for DO4 over IC50 for NFF cells. The assay is classed as functional, Homo sapiens.
Assay [11] has as its system MM96L. The assay is described as follows: Antiproliferative activity against human MM96L cells. In kind it is functional, cell-based. In short, it runs like this: as §2
Assay [12] can be described thus: Antiproliferative activity against human MM229 cells. In kind it is functional, cell-based. In short, it runs like this:
as §2

The nature of assay [13]: Antiproliferative activity against human LSP M2 cells. In kind it is functional, cell-based. The gist of the method: as §2
In assay [14] the test system is NFF. The assay is described as follows: Selectivity index, IC50 for HeLa over IC50 for NFF cells. In kind it is functional, Homo sapiens.
Assay [15] has as its system NFF. The assay is described as follows: Selectivity index, IC50 for MM329 over IC50 for NFF cells. In kind it is functional, Homo sapiens. The gist of the method:
as §1

For assay [16], the system named is NFF. As to the kind of experiment: Selectivity index, IC50 for Mel RM over IC50 for NFF cells. In kind it is functional, Homo sapiens. In short, it runs like this: as §1
The nature of assay [17]: Antiproliferative activity against human Mel FH cells. In kind it is functional, cell-based. The gist of the method:
as §2

In assay [18] the test system is NFF. As to the kind of experiment: Selectivity index, IC50 for D11 over IC50 for NFF cells. In kind it is functional, Homo sapiens.
The subject of assay [19] is NFF. The assay is described as follows: Antiproliferative activity against human NFF cells. In kind it is functional, cell-based. In short, it runs like this:
as §2

Assay [20] has as its system MM96L. As to the kind of experiment: Induction of histone H4 acetylation in human MM96L cells. In kind it is functional, cell-based. The gist of the method: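 MM96L melanoma cells were exposed for 8 h to 0.05, 0.5 or 5 µg/mL compound, with DMSO vehicle and untreated controls. Histones were extracted and resolved by TAU gel electrophoresis to separate non-, mono-, di-, tri- and tetra-acetylated histone H4.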

For assay [21], the system named is NFF. The assay is described as follows: Selectivity index, IC50 for Mel FH over IC50 for NFF cells. In kind it is functional, Homo sapiens. In short, it runs like this: as §1
Assay [22] is described as follows: Antiproliferative activity against human AF6 cells. In kind it is functional, cell-based. The gist of the method:
as §2

Assay [23] can be described thus: Antiproliferative activity against human D11 cells. The assay is classed as functional, cell-based. The gist of the method:
as §2

For assay [24], the system named is NFF. As to the kind of experiment: Selectivity index, IC50 for MM604 over IC50 for NFF cells. In kind it is functional, Homo sapiens. In short, it runs like this: as §1
The subject of assay [25] is NFF. The assay is described as follows: Selectivity index, IC50 for D14 over IC50 for NFF cells. In kind it is functional, Homo sapiens.
Assay [26] relates to NFF. The assay is described as follows: Selectivity index, IC50 for AO7 RM over IC50 for NFF cells. The assay is classed as functional, Homo sapiens.
A short description of assay [27]: Antiproliferative activity against human D17 cells. The assay is classed as functional, cell-based. The gist of the method:
as §2

Assay [28] relates to DO4. The assay is described as follows: Antiproliferative activity against human DO4 cells. In kind it is functional, cell-based. In short, it runs like this:
as §2

Assay [29] can be described thus: Antiproliferative activity against human MM604 cells. In kind it is functional, cell-based. The gist of the method:
as §2

For assay [30], the system named is NFF. As to the kind of experiment: Selectivity index, IC50 for A2058 over IC50 for NFF cells. In kind it is functional, Homo sapiens.
Assay [31] has as its system NFF. As to the kind of experiment: Selectivity index, IC50 for LSP M2 over IC50 for NFF cells. The assay is classed as functional, Homo sapiens. The gist of the method: as §1
Assay [32] is described as follows: Antiproliferative activity against human MM470 cells. The assay is classed as functional, cell-based. In short, it runs like this: as §2
A short description of assay [33]: Antiproliferative activity against human MM329 cells. In kind it is functional, cell-based. In short, it runs like this: as §2
The nature of assay [34]: Antiproliferative activity against human Mel RM cells. The assay is classed as functional, cell-based. In short, it runs like this: as §2
For assay [35], the system named is MM96L. As to the kind of experiment: Effect on cell morphology in human MM96L cells at 3 ug/mL after 24 hrs. The assay is classed as functional, cell-based.
For assay [36], the system named is T47D. The assay is described as follows: Antiproliferative activity against human T-47D cells. The assay is classed as functional, cell-based. The gist of the method: as §2
The subject of assay [37] is A549. As to the kind of experiment: Induction of p21 expression in human A549 cells after 24 hrs. In kind it is functional, cell-based. In short, it runs like this: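 A549 cells were treated 24 h with 0.05, 0.5 or 5 µg/mL compound or vehicle. Lysates were made by sonication in 1% SDS/20% glycerol/10 mM Tris pH 7.4 buffer, and protein was quantified by BCA. Then 30 µg was run on 15% SDS-PAGE and immunoblotted for p21WAF1/Cip1 (1:1000), with GAPD (1:10 000) as reference, using chemiluminescence detection.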

A short description of assay [38]: Antiproliferative activity against human H520 cells. The note with it: NCI-H520. The assay is classed as functional, cell-based. In short, it runs like this:
as §2

The test system of assay [39] is DU-145. As to the kind of experiment: Antiproliferative activity against human DU145 cells. The assay is classed as functional, cell-based. In short, it runs like this:
as §2

Assay [40] concerns COLO 205. As to the kind of experiment: Antiproliferative activity against human Colo205 cells. The assay is classed as functional, cell-based. In short, it runs like this: as §2
The test system of assay [41] is A549. As to the kind of experiment: Antiproliferative activity against human A549 cells. The assay is classed as functional, cell-based. The gist of the method: as §2
Assay [42] relates to MCF7. As to the kind of experiment: Antiproliferative activity against human MCF7 cells. The assay is classed as functional, cell-based. The gist of the method:
as §2

For assay [43], the system named is C180-13S. As to the kind of experiment: Antiproliferative activity against human C180-13S cells. In kind it is functional, cell-based. In short, it runs like this: as §2
Assay [44] in a line: Antiproliferative activity against human JAM cells. In kind it is functional, cell-based. In short, it runs like this: as §2
Assay [45] deals with PC-3. As to the kind of experiment: Antiproliferative activity against human PC3 cells. The assay is classed as functional, cell-based. In short, it runs like this: as §2
The test system of assay [46] is HT-29. As to the kind of experiment: Antiproliferative activity against human HT29 cells. The assay is classed as functional, cell-based. The gist of the method: as §2
For assay [47], the system named is HOP-62. The assay is described as follows: Antiproliferative activity against human HOP62 cells. In kind it is functional, cell-based. In short, it runs like this: as §2
In assay [48] the test system is SK-MEL-5. The assay is described as follows: Antiproliferative activity against human SK-Mel-5 cells. In kind it is functional, cell-based. The gist of the method:
as §2

Assay [49] deals with A549 (Homo sapiens). The assay is described as follows: Induction of p21 expression in human A549 cells.

With `CN(C)c1ccc(C(=O)NC(CCCCCC(=O)NO)C(=O)NCc2ccccc2)cc1` (centres undefined), the “Ratio IC50” value in [1] came out at 9.7; in [2] it was 2.9; in [3] it was 14.5; in [6], 1.5; in assay [10], 7.3; in assay [14], 9.7. Also, the “Ratio IC50” value in assay [15] stood at 14.5; in [16], 0.9; in [18], 2.9; in [21] it was 10.9; in [24] it was 87; in [25], 3.3. The “Ratio IC50” value in [26] was found to be 4.8; in [30], 8.7; in [31], 1.9. Moreover, the IC50 was 260 nM in assay [4]; 60 nM in assay [5]; 100 nM in assay [7]; 90 nM in [8]; 180 nM in assay [9]; 130 nM in assay [11]. Also, the IC50 in assay [12] worked out at 600 nM; in assay [13], 450 nM; in assay [17], 80 nM; in assay [19], 870 nM; in [22], 300 nM; in assay [23], 300 nM. For the same molecule, the 50% inhibitory concentration (IC50) was determined as 60 nM in [27]; 120 nM in assay [28]; 10 nM in assay [29]; 90 nM in [32]; 60 nM in [33]; 950 nM in [34]. Further, in [20], the Activity entry is “Dose-dependent effect”.

Take `CN(C)c1ccc(C(=O)N[C@@H](CCCCCC(=O)NO)C(=O)NCc2ccccc2)cc1`: the outcome in assay [35] was Active. Besides, the 50% inhibitory concentration (IC50) in assay [11] was determined as 1600 nM; in assay [19], 12000 nM.

Turning to `O=C(CCCCC[C@H](NC(=O)c1cc2ccccc2[nH]1)C(=O)Nc1cccc2cccnc12)NO`, the IC50 stood at 33 nM in assay [5]; 19 nM in assay [36]; 21 nM in assay [11]; 26 nM in assay [38]; 22 nM in [39]; 337 nM in assay [19]. Further, the concentration for half-maximal inhibition (IC50) in assay [40] was found to be 102 nM; in assay [41], 69 nM; in assay [42], 19 nM; in [43] it was 20 nM; in [44], 48 nM; in [45], 148 nM. Moreover, the IC50 in [46] is 79 nM; in assay [47], 63 nM; in [48] it was 18 nM. Further, the outcome in assay [37] and in assay [49] was Active.
